# Results published in ChEMBL document CHEMBL2176880 (J Med Chem, 2012).
# Active and inactive are the calls of the source.
# Key:
# Cytochrome P450 2C9 = Cytochrome P450 2C9 (Homo sapiens, UniProt P11712); assay: Inhibition of CYP2C9; assay type: ADME
# Salmonella typhimurium = assay: Mutagenicity in Salmonella typhimurium TA98 up to […]; assay type: toxicity, organism-based; conditions: salmonella enterica subsp. enterica serovar typhimurium
# [1] = Oral bioavailability in dog rat at […]; assay type: ADME, organism-based, Canis lupus familiaris; conditions: in vivo
# [2] = Clearance in Sprague-Dawley rat at […], iv; assay type: ADME, organism-based; design: dose 2.5 mg/kg, route intravenous; conditions: in vivo
# [3] = Cmax in Sprague-Dawley rat at […], iv or 10 mg/kg, po; assay type: ADME, organism-based; conditions: in vivo
# Rattus norvegicus [4] = assay: Prolongation of REM sleep onset latency in Sprague-Dawley rat sleep-wake EEG paradigm model at 3 mg/kg, po; assay type: functional, organism-based; design: dose 3 mg/kg
# Summary of the method: (§1)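 Male Sprague−Dawley rats (250−300 g) chronically implanted with EEG, EMG and EOG electrodes; n = 8 per group. A 20 h recording after oral saline was followed by a 20 h recording at the same circadian time after oral vehicle (20% CD + 2H2T) or compound (3 mg/kg), starting at 13:30 in the lights-on period. 2 s epochs scored into sleep−wake stages; REM onset latency and state transitions determined. Wilcoxon−Mann−Whitney tests against vehicle.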
# [5] = Lipophilicity, log P of the compound at pH 7; conditions: buffer
# [6] = Ratio of drug level in brain to plasma in Swiss mouse at 10 mg/kg, sc administered as single dose measured 1 hr post dose; assay type: ADME, organism-based; design: dose 10 mg/kg, route subcutaneous; conditions: read-out: BPR
# Summary of the method: (§2)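 Swiss mice given a single 10 mg/kg sc dose at 1 mg/mL in 20% HP-β-CD + HCl solution, pH 4. Brain and plasma levels taken 1 h post dose. Values are geometric means of at least two runs.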
# Rattus norvegicus [7] = assay: Effect on sleep-wake stages in Sprague-Dawley rat sleep-wake EEG paradigm model at 3 mg/kg, po; assay type: ADME, organism-based; design: dose 3 mg/kg, route oral; conditions: in vivo; summary of the method: as §1
# Rattus norvegicus [8] = assay: Effect on sleep-wake stages in Sprague-Dawley rat sleep-wake EEG paradigm model assessed as induction of sleep fragmentation at 3 mg/kg, po; assay type: organism-based; design: dose 3 mg/kg, route oral; conditions: in vivo; summary of the method: as §1
# Cavia porcellus = assay: Cardiotoxicity in anesthetized guinea pig assessed as proarrhythmic potency; assay type: toxicity, organism-based; conditions: in vivo
# [9] = Protein binding in human plasma; assay type: ADME, cell-free; conditions: read-out: PPB (converted)
# [10] = Volume of distribution at steady state in dog rat at 1 mg/kg, iv or […], po; assay type: ADME, organism-based, Canis lupus familiaris; conditions: in vivo, read-out: Vdss
# Mus musculus [11] = assay: Antipsychotic activity in subcutaneously dosed NMRI mouse assessed as reversal of PCP-induced hyperlocomotion; assay type: functional
# Summary of the method: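 Nonhabituated mice given vehicle or test compound sc, then immediately challenged with PCP (5.0 mg/kg, sc) or vehicle and placed singly in open fields for 30 min. Distance travelled measured by video tracking. Responder criterion: total distance < 5500 counts.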
# [12] = Cardiotoxicity assessed as proarrhythmic potency in rabbit Purkinje fibers; assay type: toxicity, tissue-based, Oryctolagus cuniculus, Purkinje fiber
# [13] = Drug level in Swiss mouse brain at 10 mg/kg, sc administered as single dose measured 1 hr post dose; assay type: ADME, organism-based; design: dose 10 mg/kg, route subcutaneous; conditions: read-out: Drug uptake; summary of the method: as §2
# Rattus norvegicus [14] = assay: Inhibition of REM sleep state in po dosed Sprague-Dawley rat sleep-wake EEG paradigm model; assay type: functional; conditions: read-out: MED
# TK6 [15] = assay: Genotoxicity in human TK6 cells in presence of rat liver S9 fraction up to 150 ug/ml; assay type: toxicity, cell-based
# Summary of the method: (§3)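 In vitro micronucleus test in human lymphoblastoid TK6 cells, with or without metabolic activation by rat liver S9, tested up to 150 μg/mL.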
# Cytochrome P450 2D6 = Cytochrome P450 2D6 (Homo sapiens, UniProt P10635); assay: Inhibition of CYP2D6; assay type: ADME
# Cytochrome P450 2C19 = Cytochrome P450 2C19 (Homo sapiens, UniProt P33261); assay: Inhibition of CYP2C19; assay type: ADME
# TK6 [16] = assay: Genotoxicity in human TK6 cells in absence of rat liver S9 fraction up to 150 ug/ml; assay type: toxicity, cell-based; summary of the method: as §3
# [17] = Oral bioavailability in Sprague-Dawley rat at 10 mg/kg; assay type: ADME, organism-based; conditions: in vivo
# Cytochrome P450 1A2 = molecular target: T1, Cytochrome P450 1A2 (Homo sapiens, UniProt P05177); assay: Inhibition of CYP1A2; assay type: ADME
# T1 sequence (P05177 whole entry): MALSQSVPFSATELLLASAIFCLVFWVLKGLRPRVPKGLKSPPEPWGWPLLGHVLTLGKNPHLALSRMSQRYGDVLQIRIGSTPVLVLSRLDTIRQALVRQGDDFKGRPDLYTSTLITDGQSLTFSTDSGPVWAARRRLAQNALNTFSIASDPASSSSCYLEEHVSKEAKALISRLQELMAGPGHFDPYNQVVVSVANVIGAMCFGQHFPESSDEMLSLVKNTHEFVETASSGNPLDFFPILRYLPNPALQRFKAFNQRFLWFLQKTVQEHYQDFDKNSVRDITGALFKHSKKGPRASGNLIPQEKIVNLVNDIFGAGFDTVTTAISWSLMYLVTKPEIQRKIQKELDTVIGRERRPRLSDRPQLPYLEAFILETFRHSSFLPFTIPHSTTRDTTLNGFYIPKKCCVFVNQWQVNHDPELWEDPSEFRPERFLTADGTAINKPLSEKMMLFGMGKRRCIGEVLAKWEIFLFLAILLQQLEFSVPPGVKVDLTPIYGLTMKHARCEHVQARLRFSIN
# [18] = Drug metabolism in human liver microsomes at 5 uM after 15 mins; assay type: ADME, Microsome; conditions: read-out: Drug metabolism
# Summary of the method: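 Compound at 5 μM incubated 15 min with human liver microsomes; read-out is % of compound metabolized. Values are the mean of at least two experiments.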
# [19] = Protein binding in rat plasma; assay type: ADME, cell-free; conditions: read-out: PPB (converted)
# [20] = Volume of distribution at steady state in Sprague-Dawley rat at […], iv or 10 mg/kg, po; assay type: ADME, organism-based; conditions: in vivo, read-out: Vdss
# [21] = Drug metabolism in mouse liver microsomes at 5 uM after 15 mins; assay type: ADME, Microsome; conditions: read-out: Drug metabolism
# Cytochrome P450 3A4 = Cytochrome P450 3A4 (Homo sapiens, UniProt P08684); assay: Inhibition of CYP3A4; assay type: ADME
# MDR1 [22] = assay: Apparent permeability from basolateral to apical side in MDR1 expressing pig LLC-PK1 cells; assay type: ADME, cell-based, Sus scrofa
# [23] = Half life in dog rat at 1 mg/kg, iv or […], po; assay type: ADME, organism-based, Canis lupus familiaris; conditions: in vivo
# Canis familiaris = assay: Cardiotoxicity in anesthetized dog assessed as proarrhythmic potency; assay type: toxicity, organism-based, Canis lupus familiaris; conditions: in vivo
# [24] = Half life in Sprague-Dawley rat at […], iv; assay type: ADME, organism-based; design: dose 2.5 mg/kg, route intravenous; conditions: in vivo
# Rattus norvegicus [25] = assay: Inhibition of REM sleep state in Sprague-Dawley rat sleep-wake EEG paradigm model assessed as efficacy free concentration at 3 mg/kg, po; assay type: functional
# [26] = Clearance in dog rat at 1 mg/kg, iv or […], po; assay type: ADME, organism-based, Canis lupus familiaris; conditions: in vivo
# [27] = AUC (0 to infinity) in Sprague-Dawley rat at 10 mg/kg, po; assay type: ADME, organism-based; design: time infinity, dose 10 mg/kg, route oral; conditions: plasma
# [28] = Tmax in Sprague-Dawley rat at […], iv or 10 mg/kg, po; assay type: ADME, organism-based; conditions: in vivo
# [29] = AUC (0 to infinity) in dog rat at 1 mg/kg, iv or […], po; assay type: ADME, organism-based, Canis lupus familiaris; conditions: plasma
# [30] = Tmax in dog rat at 1 mg/kg, iv or […], po; assay type: ADME, organism-based, Canis lupus familiaris; conditions: in vivo
# [31] = Plasma concentration in Swiss mouse at 10 mg/kg, sc administered as single dose measured 1 hr post dose; assay type: ADME, organism-based; design: dose 10 mg/kg, route subcutaneous; summary of the method: as §2
# Mus musculus [32] = assay: Antipsychotic activity in subcutaneously dosed NMRI mouse assessed as efficacy free concentration causing reversal of PCP-induced hyperlocomotion; assay type: functional
# MDR1 [33] = assay: Apparent permeability from apical to basolateral side in MDR1 expressing pig LLC-PK1 cells; assay type: ADME, cell-based, Sus scrofa
# [34] = Dissociation constant, pKa of the compound; assay type: physicochemical
# [35] = Cmax in dog rat at 1 mg/kg, iv or […], po; assay type: ADME, organism-based, Canis lupus familiaris; conditions: in vivo
# Rattus norvegicus [36] = assay: Inhibition of REM sleep state in Sprague-Dawley rat sleep-wake EEG paradigm model at 3 mg/kg, po; assay type: functional, organism-based; design: dose 3 mg/kg; summary of the method: as §1
# Chain of Cytochrome P450 2D6 (P10635 whole entry): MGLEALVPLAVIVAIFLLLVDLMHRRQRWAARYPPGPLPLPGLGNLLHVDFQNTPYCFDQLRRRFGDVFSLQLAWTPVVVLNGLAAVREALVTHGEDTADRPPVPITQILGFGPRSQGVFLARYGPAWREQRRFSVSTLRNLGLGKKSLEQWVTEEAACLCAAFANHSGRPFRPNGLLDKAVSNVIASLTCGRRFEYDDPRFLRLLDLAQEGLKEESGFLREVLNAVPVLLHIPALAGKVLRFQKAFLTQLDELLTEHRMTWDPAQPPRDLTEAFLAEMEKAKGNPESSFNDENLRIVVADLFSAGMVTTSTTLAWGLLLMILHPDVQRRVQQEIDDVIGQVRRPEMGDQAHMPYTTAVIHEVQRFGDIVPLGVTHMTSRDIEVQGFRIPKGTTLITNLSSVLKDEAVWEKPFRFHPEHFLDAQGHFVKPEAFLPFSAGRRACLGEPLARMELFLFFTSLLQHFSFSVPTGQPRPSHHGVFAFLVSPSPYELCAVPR
# Chain of Cytochrome P450 3A4 (P08684 whole entry): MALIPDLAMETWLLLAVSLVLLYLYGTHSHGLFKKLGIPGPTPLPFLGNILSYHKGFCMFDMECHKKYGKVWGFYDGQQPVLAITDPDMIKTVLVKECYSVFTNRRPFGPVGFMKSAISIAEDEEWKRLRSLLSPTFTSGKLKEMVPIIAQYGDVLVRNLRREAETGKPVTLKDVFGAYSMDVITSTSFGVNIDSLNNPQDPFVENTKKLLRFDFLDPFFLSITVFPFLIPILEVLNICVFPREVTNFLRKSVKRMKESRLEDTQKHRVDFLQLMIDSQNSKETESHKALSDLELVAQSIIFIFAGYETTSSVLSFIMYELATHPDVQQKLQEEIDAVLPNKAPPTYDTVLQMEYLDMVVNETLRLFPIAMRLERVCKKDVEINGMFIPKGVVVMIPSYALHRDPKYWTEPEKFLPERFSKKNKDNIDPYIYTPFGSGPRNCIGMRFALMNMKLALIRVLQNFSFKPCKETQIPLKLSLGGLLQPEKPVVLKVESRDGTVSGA
# Chain of Cytochrome P450 2C19 (P33261 whole entry): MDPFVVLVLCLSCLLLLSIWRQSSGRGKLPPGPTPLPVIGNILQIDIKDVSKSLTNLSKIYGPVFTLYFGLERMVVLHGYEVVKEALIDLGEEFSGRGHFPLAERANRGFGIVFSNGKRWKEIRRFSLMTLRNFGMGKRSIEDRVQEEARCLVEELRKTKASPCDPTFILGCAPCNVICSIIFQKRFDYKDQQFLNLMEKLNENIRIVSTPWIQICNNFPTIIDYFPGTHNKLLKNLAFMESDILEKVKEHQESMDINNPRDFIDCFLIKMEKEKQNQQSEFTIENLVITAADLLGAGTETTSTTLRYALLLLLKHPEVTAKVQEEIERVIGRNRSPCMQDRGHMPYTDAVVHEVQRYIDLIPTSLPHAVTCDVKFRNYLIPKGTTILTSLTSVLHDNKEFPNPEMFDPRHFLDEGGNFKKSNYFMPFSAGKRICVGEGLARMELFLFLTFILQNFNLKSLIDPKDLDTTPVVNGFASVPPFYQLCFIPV
# Chain of Cytochrome P450 2C9 (P11712 whole entry): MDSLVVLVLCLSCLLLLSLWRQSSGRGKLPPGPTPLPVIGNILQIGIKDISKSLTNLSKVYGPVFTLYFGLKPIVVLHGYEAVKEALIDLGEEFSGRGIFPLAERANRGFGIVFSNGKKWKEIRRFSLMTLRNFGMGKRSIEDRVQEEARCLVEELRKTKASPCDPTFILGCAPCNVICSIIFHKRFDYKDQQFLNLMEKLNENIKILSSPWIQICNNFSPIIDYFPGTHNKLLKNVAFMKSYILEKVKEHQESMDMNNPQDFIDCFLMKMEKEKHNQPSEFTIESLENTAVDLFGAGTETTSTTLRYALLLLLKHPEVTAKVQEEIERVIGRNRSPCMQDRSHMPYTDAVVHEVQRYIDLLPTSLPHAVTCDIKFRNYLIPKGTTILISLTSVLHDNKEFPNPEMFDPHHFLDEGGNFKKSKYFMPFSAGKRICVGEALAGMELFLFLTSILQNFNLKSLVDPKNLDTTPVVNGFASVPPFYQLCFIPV
smiles,measurement,setting,value
FC(F)(F)c1c(N2CCC(c3ccccc3)CC2)ccn2c(CC3CC3)nnc12,IC50,Cytochrome P450 2C9,11 µM
same,Activity,Salmonella typhimurium,Non-toxic
same,bioavailability,[1],18%
same,clearance,[2],35 mL/min/kg
same,Cmax,[3],482 ng/mL
same,Activity,Rattus norvegicus [4],Active
same,logD,[5],4.4
same,Kp at 1 h,[6],1.4
same,Activity,Rattus norvegicus [7],Non-toxic
same,Activity,Rattus norvegicus [8],Non-toxic
same,NOAEL,Cavia porcellus,9000 ng/mL
same,fraction unbound,[9],0.0018
same,Vd,[10],1.3 L/kg
same,Activity,Mus musculus [11],Dose-dependent effect
same,ED50,Mus musculus [11]; sc,5.4 mg/kg
same,NOAEL,[12],0.075 µM
same,concentration at 1 h,[13],849 ng/mL
same,minimal effective dose,Rattus norvegicus [14],3 mg/kg
same,Activity,TK6 [15],Non-toxic
same,IC50,Cytochrome P450 2D6,> 30 µM
same,IC50,Cytochrome P450 2C19,20 µM
same,Activity,TK6 [16],Non-toxic
same,bioavailability,[17],36%
same,IC50,Cytochrome P450 1A2,> 30 µM
same,"metabolised at […], 5 µM",[18],23%
same,fraction unbound,[19],0.0035
same,Vd,[20],1.4 L/kg
same,"metabolised at […], 5 µM",[21],25%
same,IC50,Cytochrome P450 3A4,> 30 µM
same,Papp B→A,MDR1 [22],6 ×10⁻⁶ cm/s
same,half-life,[23],48 min
same,NOAEL,Canis familiaris,6625 ng/mL
same,half-life,[24],162 min
same,INH,Rattus norvegicus [25],0.14 ng/mL
same,clearance,[26],29 mL/min/kg
same,AUC(0-inf),[27],1800 ng·h/mL
same,Tmax,[28],30 min
same,AUC(0-inf),[29],531 ng·h/mL
same,Tmax,[30],30 min
same,concentration at 1 h,[31],671 ng/mL
same,INH,Mus musculus [32],2.6 ng/mL
same,Papp A→B,MDR1 [33],12 ×10⁻⁶ cm/s
same,pKa,[34],4.1
same,Cmax,[35],218 ng/mL
same,inhibition,Rattus norvegicus [36],Active
